Measurements as given in ChEMBL document CHEMBL3822431, “Hydroxychalcone inhibitors of Streptococcus mutans glucosyl transferases and biofilms as potential anticaries agents” (Bioorg Med Chem Lett, 2016).

How the values were obtained:
[1] = target: T1, Glucosyltransferase-SI (Streptococcus mutans serotype c (strain ATCC 700610 / UA159)) (UniProt P13470); experiment: Inhibition of Wild-type Streptococcus mutans UA159 glucosyltransferase C by zymography
T1 sequence (whole entry): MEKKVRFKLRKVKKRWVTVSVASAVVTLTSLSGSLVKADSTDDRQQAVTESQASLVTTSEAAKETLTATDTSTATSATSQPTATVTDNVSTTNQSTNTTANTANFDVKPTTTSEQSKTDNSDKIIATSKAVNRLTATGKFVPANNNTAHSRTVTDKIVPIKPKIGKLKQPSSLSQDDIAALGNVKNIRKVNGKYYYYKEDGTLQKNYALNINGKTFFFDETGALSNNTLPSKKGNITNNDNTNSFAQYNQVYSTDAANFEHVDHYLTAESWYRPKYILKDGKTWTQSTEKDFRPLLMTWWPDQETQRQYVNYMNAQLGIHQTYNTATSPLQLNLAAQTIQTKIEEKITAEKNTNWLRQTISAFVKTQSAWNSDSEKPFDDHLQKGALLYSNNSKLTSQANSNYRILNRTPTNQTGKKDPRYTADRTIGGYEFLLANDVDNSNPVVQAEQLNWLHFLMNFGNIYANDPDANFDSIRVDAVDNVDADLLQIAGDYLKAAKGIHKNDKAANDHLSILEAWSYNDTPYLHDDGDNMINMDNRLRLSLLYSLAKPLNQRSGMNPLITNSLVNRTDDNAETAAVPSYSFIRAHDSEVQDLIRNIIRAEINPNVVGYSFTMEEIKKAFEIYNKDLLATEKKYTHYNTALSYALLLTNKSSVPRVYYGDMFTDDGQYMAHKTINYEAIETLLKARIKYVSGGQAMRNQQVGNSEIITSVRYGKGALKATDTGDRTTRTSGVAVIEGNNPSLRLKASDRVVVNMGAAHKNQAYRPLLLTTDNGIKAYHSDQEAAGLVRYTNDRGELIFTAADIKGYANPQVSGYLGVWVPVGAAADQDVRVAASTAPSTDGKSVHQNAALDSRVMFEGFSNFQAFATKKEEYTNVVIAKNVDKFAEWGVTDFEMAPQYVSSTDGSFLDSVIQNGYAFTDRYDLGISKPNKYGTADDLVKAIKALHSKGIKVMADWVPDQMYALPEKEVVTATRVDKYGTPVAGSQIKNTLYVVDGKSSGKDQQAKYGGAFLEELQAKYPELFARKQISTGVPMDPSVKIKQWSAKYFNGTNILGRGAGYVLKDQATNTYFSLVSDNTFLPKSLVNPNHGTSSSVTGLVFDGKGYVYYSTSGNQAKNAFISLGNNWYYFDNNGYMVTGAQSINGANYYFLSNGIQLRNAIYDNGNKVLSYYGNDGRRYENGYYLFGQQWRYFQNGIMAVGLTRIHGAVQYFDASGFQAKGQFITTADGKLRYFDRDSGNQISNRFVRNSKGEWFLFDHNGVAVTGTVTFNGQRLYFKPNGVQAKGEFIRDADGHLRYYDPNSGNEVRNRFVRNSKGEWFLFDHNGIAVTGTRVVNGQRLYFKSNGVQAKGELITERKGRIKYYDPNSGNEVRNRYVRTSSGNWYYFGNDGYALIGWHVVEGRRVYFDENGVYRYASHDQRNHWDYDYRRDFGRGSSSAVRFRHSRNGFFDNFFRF
How it was run: (§1)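 S. mutans UA159 wild type co-incubated with compound at different concentrations; Gtfs concentrated from supernatants, separated by SDS-PAGE and assayed by zymography, glucan band intensity reflecting enzyme activity.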

[2] = target: T2, Glucosyltransferase-S (Streptococcus mutans serotype c (strain ATCC 700610 / UA159)) (UniProt P49331); experiment: Inhibition of Wild-type Streptococcus mutans UA159 glucosyltransferase D by zymography; how it was run: as §1
T2 sequence (whole entry): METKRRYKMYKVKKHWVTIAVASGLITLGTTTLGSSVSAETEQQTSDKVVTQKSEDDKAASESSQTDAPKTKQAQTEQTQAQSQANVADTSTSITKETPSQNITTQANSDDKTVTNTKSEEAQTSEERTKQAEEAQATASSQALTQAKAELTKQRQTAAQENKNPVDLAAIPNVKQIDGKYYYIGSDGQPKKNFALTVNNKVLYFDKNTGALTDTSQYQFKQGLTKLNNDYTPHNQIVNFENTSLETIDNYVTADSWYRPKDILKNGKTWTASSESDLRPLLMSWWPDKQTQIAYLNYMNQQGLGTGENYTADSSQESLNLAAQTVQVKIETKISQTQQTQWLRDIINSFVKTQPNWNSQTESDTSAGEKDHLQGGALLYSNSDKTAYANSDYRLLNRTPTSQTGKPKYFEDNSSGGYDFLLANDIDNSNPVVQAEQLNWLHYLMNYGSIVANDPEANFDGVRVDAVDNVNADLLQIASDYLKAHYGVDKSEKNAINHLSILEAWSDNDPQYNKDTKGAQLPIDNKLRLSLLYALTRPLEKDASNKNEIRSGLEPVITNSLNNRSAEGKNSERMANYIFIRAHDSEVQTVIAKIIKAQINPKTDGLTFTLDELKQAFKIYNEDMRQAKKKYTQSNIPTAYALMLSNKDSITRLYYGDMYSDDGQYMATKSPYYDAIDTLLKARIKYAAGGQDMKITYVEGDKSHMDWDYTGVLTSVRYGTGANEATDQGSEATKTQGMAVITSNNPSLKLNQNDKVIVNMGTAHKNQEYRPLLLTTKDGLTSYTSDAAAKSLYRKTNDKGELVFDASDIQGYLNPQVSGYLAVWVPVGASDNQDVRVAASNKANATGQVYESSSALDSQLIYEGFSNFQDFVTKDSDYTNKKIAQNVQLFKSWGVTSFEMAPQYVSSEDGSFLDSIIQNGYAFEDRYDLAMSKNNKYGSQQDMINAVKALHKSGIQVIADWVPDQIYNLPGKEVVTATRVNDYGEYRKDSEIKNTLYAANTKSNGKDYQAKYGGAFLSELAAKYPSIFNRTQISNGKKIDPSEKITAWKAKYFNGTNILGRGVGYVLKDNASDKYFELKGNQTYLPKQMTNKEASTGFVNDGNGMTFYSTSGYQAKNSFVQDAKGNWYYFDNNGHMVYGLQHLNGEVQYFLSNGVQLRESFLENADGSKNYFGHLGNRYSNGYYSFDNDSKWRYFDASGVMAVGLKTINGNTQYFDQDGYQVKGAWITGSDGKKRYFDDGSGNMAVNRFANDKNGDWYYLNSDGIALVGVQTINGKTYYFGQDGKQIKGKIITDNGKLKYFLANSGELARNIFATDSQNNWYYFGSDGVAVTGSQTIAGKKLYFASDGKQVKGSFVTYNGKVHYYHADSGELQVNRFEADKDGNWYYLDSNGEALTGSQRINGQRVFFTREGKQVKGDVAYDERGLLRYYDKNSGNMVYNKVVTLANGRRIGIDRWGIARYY

O=C(/C=C\c1ccc(O)cc1O)c1cccc(O)c1
inhibition [1]: Dose-dependent effect
inhibition [2]: Dose-dependent effect
